According to ChEMBL document CHEMBL4325889, “Natural products hybrids: 3,5,4'-Trimethoxystilbene-5,6,7-trimethoxyflavone chimeric analogs as potential cytotoxic agents against diverse human cancer cells” (Eur J Med Chem, 2019):

Columns and labels:
Type in all cases: functional
OVCAR-5 = assay: Growth inhibition of human OVCAR5 cells at 10 uM after 48 hrs by SRB assay relative to control; conditions: OVCAR-5, 48 h, read-out: GI
Outline: (§1)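 Screened at the National Cancer Institute by the standard NCI protocol using the sulforhodamine B assay, which measures cellular protein. Single dose of 10 µM. Result is percent growth inhibition; values above 100% mean cell number fell below the initial population. Values are the average of duplicates.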

Malme-3M = assay: Growth inhibition of human MALME-3M cells at 10 uM after 48 hrs by SRB assay relative to control; conditions: read-out: GI; outline: as §1
SK-MEL-28 = assay: Growth inhibition of human SK-MEL-28 cells at 10 uM after 48 hrs by SRB assay relative to control; conditions: SK-MEL-28, 48 h, read-out: GI; outline: as §1
SK-MEL-2 = assay: Growth inhibition of human SK-MEL-2 cells at 10 uM after 48 hrs by SRB assay relative to control; conditions: SK-MEL-2, 48 h, read-out: GI; outline: as §1
SNB-75 = assay: Growth inhibition of human SNB75 cells at 10 uM after 48 hrs by SRB assay relative to control; conditions: SNB-75, 48 h, read-out: GI
Outline: (§2)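 NCI screen against its human cancer cell line panel by the standard NCI protocol, SRB protein stain. Single dose of 10 μM. Percent growth inhibition versus control; values above 100% mean the cell population fell below the starting number. Each value is the mean of duplicates.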

IGROV-1 = assay: Growth inhibition of human IGROV1 cells at 10 uM after 48 hrs by SRB assay relative to control; conditions: IGROV-1, 48 h, read-out: GI; outline: as §1
HL-60(TB) = assay: Growth inhibition of human HL-60(TB) cells at 10 uM after 48 hrs by SRB assay relative to control; conditions: HL-60, 48 h, read-out: GI
Outline: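 Run at NCI under its standard single-dose protocol against a leukemia cell panel. Cells were exposed to 10 µM; growth was read by sulforhodamine B staining of cellular protein and expressed as % growth inhibition versus untreated control. Values above 100% mean the cell population fell below the starting count (cytocidal). Each value is the average of duplicates.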

CAKI-1 = assay: Growth inhibition of human Caki1 cells at 10 uM after 48 hrs by SRB assay relative to control; conditions: CAKI-1, 48 h, read-out: GI; outline: as §1
MCF7 = assay: Growth inhibition of human MCF7 cells at 10 uM after 48 hrs by SRB assay relative to control; conditions: MCF7, 48 h, read-out: GI; outline: as §1
HCT-116 = assay: Growth inhibition of human HCT116 cells at 10 uM after 48 hrs by SRB assay relative to control; conditions: HCT-116, 48 h, read-out: GI; outline: as §1
HOP-92 = assay: Growth inhibition of human HOP92 cells at 10 uM after 48 hrs by SRB assay relative to control; conditions: HOP-92, 48 h, read-out: GI; outline: as §1
DU-145 = assay: Growth inhibition of human DU145 cells at 10 uM after 48 hrs by SRB assay relative to control; conditions: DU-145, 48 h, read-out: GI; outline: as §1
SN12C = assay: Growth inhibition of human SN12C cells at 10 uM after 48 hrs by SRB assay relative to control; conditions: read-out: GI; outline: as §1
RXF 393 = assay: Growth inhibition of human RXF393 cells at 10 uM after 48 hrs by SRB assay relative to control; conditions: RXF 393, 48 h, read-out: GI; outline: as §1
OVCAR-8 = assay: Growth inhibition of human OVCAR8 cells at 10 uM after 48 hrs by SRB assay relative to control; conditions: OVCAR-8, 48 h, read-out: GI; outline: as §1
MOLT-4 = assay: Growth inhibition of human MOLT4 cells at 10 uM after 48 hrs by SRB assay relative to control; conditions: MOLT-4, 48 h, read-out: GI; outline: as §1
SF-539 = assay: Growth inhibition of human SF539 cells at 10 uM after 48 hrs by SRB assay relative to control; conditions: SF-539, 48 h, read-out: GI; outline: as §1
HCT-15 = assay: Growth inhibition of human HCT15 cells at 10 uM after 48 hrs by SRB assay relative to control; conditions: HCT-15, 48 h, read-out: GI; outline: as §1
Hs-578T = assay: Growth inhibition of human Hs 578T cells at 10 uM after 48 hrs by SRB assay relative to control; conditions: read-out: GI; outline: as §1
NCI/ADR-RES = assay: Growth inhibition of human NCI/ADR-RES cells at 10 uM after 48 hrs by SRB assay relative to control; conditions: read-out: GI; outline: as §1
PC-3 = assay: Growth inhibition of human PC3 cells at 10 uM after 48 hrs by SRB assay relative to control; conditions: PC-3, 48 h, read-out: GI; outline: as §1
HOP-62 = assay: Growth inhibition of human HOP62 cells at 10 uM after 48 hrs by SRB assay relative to control; conditions: HOP-62, 48 h, read-out: GI; outline: as §1
RPMI-8226 = assay: Growth inhibition of human RPMI8226 cells at 10 uM after 48 hrs by SRB assay relative to control; conditions: RPMI-8226, 48 h, read-out: GI; outline: as §1
SNB-19 = assay: Growth inhibition of human SNB19 cells at 10 uM after 48 hrs by SRB assay relative to control; conditions: SNB-19, 48 h, read-out: GI; outline: as §2
786-0 = assay: Growth inhibition of human 786-0 cells at 10 uM after 48 hrs by SRB assay relative to control; conditions: 786-0, 48 h, read-out: GI; outline: as §1
LOX IMVI = assay: Growth inhibition of human LOXIMVI cells at 10 uM after 48 hrs by SRB assay relative to control; conditions: read-out: GI; outline: as §1
SW-620 = assay: Growth inhibition of human SW620 cells at 10 uM after 48 hrs by SRB assay relative to control; conditions: SW-620, 48 h, read-out: GI; outline: as §2
KM12 = assay: Growth inhibition of human KM12 cells at 10 uM after 48 hrs by SRB assay relative to control; conditions: KM12, 48 h, read-out: GI; outline: as §1
UO-31 = assay: Growth inhibition of human UO31 cells at 10 uM after 48 hrs by SRB assay relative to control; conditions: UO-31, 48 h, read-out: GI; outline: as §2
K562 = assay: Growth inhibition of human K562 cells at 10 uM after 48 hrs by SRB assay relative to control; conditions: K562, 48 h, read-out: GI; outline: as §1
MDA-MB-468 = assay: Growth inhibition of human MDA-MB-468 cells at 10 uM after 48 hrs by SRB assay relative to control; conditions: MDA-MB-468, 48 h, read-out: GI; outline: as §1
UACC-257 = assay: Growth inhibition of human UACC257 cells at 10 uM after 48 hrs by SRB assay relative to control; conditions: UACC-257, 48 h, read-out: GI; outline: as §2
SF-268 = assay: Growth inhibition of human SF268 cells at 10 uM after 48 hrs by SRB assay relative to control; conditions: SF-268, 48 h, read-out: GI; outline: as §1
ACHN = assay: Growth inhibition of human ACHN cells at 10 uM after 48 hrs by SRB assay relative to control; conditions: read-out: GI; outline: as §1

Structure (SMILES) | inhibition of growth at 10 µM (OVCAR-5) | inhibition of growth at 10 µM (Malme-3M) | inhibition of growth at 10 µM (SK-MEL-28) | inhibition of growth at 10 µM (SK-MEL-2) | inhibition of growth at 10 µM (SNB-75) | inhibition of growth at 10 µM (IGROV-1) | inhibition of growth at 10 µM (HL-60(TB)) | inhibition of growth at 10 µM (CAKI-1) | inhibition of growth at 10 µM (MCF7) | inhibition of growth at 10 µM (HCT-116) | inhibition of growth at 10 µM (HOP-92) | inhibition of growth at 10 µM (DU-145) | inhibition of growth at 10 µM (SN12C) | inhibition of growth at 10 µM (RXF 393) | inhibition of growth at 10 µM (OVCAR-8) | inhibition of growth at 10 µM (MOLT-4) | inhibition of growth at 10 µM (SF-539) | inhibition of growth at 10 µM (HCT-15) | inhibition of growth at 10 µM (Hs-578T) | inhibition of growth at 10 µM (NCI/ADR-RES) | further results
COc1ccccc1NC(=O)c1cccc(-c2cc(=O)c3c(O)c(OC)c(OC)cc3o2)c1 | 8.1% | 5.55% | 5.62% | 14.1% | 13% | -5.97% | 9.41% | 6.75% | 7.54% | 14.5% | 15.8% | 5.49% | 5.99% | 21.8% | 35.2% | 27.9% | 6.01% | 13% | 3.9% | 19.8% | inhibition of growth at 10 µM (PC-3): 25.1%; inhibition of growth at 10 µM (HOP-62): 0.21%; inhibition of growth at 10 µM (RPMI-8226): 45.4%; inhibition of growth at 10 µM (SNB-19): 6.18%; inhibition of growth at 10 µM (786-0): 9.66%; inhibition of growth at 10 µM (LOX IMVI): 16.7%; inhibition of growth at 10 µM (SW-620): -0.74%; inhibition of growth at 10 µM (KM12): 0.81%; inhibition of growth at 10 µM (UO-31): 30%; inhibition of growth at 10 µM (K562): 22.1%; inhibition of growth at 10 µM (MDA-MB-468): 9.38%; inhibition of growth at 10 µM (UACC-257): 1.19%; inhibition of growth at 10 µM (SF-268): 12.9%; inhibition of growth at 10 µM (ACHN): 9.27%
COc1cc2oc(-c3cccc(C(=O)Nc4ccccc4)c3)cc(=O)c2c(OC)c1OC | 16.2% | 12.5% | 8.31% | 15.4% | 7.02% | 19.4% | 12.7% | 4.59% | 7.49% | 18.3% | 29.2% | 12.2% | 27.3% | 24.9% | 34.9% | 43.2% | 19.8% | 20.8% | 8% | 18.2% | inhibition of growth at 10 µM (PC-3): 29%; inhibition of growth at 10 µM (HOP-62): 13.7%; inhibition of growth at 10 µM (RPMI-8226): 59.4%; inhibition of growth at 10 µM (SNB-19): 4.37%; inhibition of growth at 10 µM (786-0): 7.46%; inhibition of growth at 10 µM (LOX IMVI): 33%; inhibition of growth at 10 µM (SW-620): -0.72%; inhibition of growth at 10 µM (KM12): 24.3%; inhibition of growth at 10 µM (UO-31): 35.6%; inhibition of growth at 10 µM (K562): 29.6%; inhibition of growth at 10 µM (MDA-MB-468): 9.98%; inhibition of growth at 10 µM (UACC-257): 5.48%; inhibition of growth at 10 µM (SF-268): 16.7%; inhibition of growth at 10 µM (ACHN): 8.22%
COc1ccc(NC(=O)c2cccc(-c3cc(=O)c4c(O)c(OC)c(OC)cc4o3)c2)cc1 | 2.51% | 19.4% | -4.12% | 16.6% | 105% | 4.86% | -29.7% | 6.41% | 6.72% | 29.5% | 76.4% | 3.06% | 15.7% | 8.01% | 19.4% | -2.73% | 43.9% | -7.36% | 43.9% | 14.7% | inhibition of growth at 10 µM (PC-3): 13.8%; inhibition of growth at 10 µM (HOP-62): 27.8%; inhibition of growth at 10 µM (RPMI-8226): 7.48%; inhibition of growth at 10 µM (SNB-19): 38.4%; inhibition of growth at 10 µM (786-0): 57%; inhibition of growth at 10 µM (LOX IMVI): 20.2%; inhibition of growth at 10 µM (SW-620): -1.58%; inhibition of growth at 10 µM (KM12): -3.03%; inhibition of growth at 10 µM (UO-31): 6.6%; inhibition of growth at 10 µM (K562): 8.23%; inhibition of growth at 10 µM (MDA-MB-468): 15.7%; inhibition of growth at 10 µM (UACC-257): 20.8%; inhibition of growth at 10 µM (SF-268): 45.4%; inhibition of growth at 10 µM (ACHN): 16.4%
COc1cccc(C(=O)Nc2cccc(-c3cc(=O)c4c(OC)c(OC)c(OC)cc4o3)c2)c1 | 10.4% | 12.8% | 27% | 38.1% | 32.6% | 42.6% | 14.8% | 18.1% | 21.3% | 46.4% | 51.8% | 32.6% | 38.7% | 28.9% | 47.7% | 53.3% | 33.7% | 46.6% | 43.2% | 34.5% | inhibition of growth at 10 µM (PC-3): 48.8%; inhibition of growth at 10 µM (HOP-62): 30.2%; inhibition of growth at 10 µM (RPMI-8226): 83.2%; inhibition of growth at 10 µM (SNB-19): 29.6%; inhibition of growth at 10 µM (786-0): 47.2%; inhibition of growth at 10 µM (LOX IMVI): 42.6%; inhibition of growth at 10 µM (SW-620): 22.8%; inhibition of growth at 10 µM (KM12): 53.9%; inhibition of growth at 10 µM (UO-31): 66.7%; inhibition of growth at 10 µM (K562): 62%; inhibition of growth at 10 µM (MDA-MB-468): 5.72%; inhibition of growth at 10 µM (UACC-257): 3.66%; inhibition of growth at 10 µM (SF-268): 42.6%; inhibition of growth at 10 µM (ACHN): 42.1%
